Assay results as given in ChEMBL document CHEMBL1155135, “Effect of Lamivudine on the plasma and intracellular pharmacokinetics of apricitabine, a novel nucleoside reverse transcriptase inhibitor, in healthy volunteers” (Antimicrob Agents Chemother, 2007).
Blank lines part the entries; values can stand above or below the compound they belong to.

Assays:
[1] = Cmax in healthy human at 600 mg, po administered twice daily for 4 days; format: ADME, organism-based; parameters: dose 600 mg, route oral; settings: in vivo
Summary of the method: (§1)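 Healthy volunteers took each regimen in random order for 4 days, with washouts of at least 7 days. The day-4 morning dose followed a fast of at least 10 h. Plasma was drawn predose and 0.5–36 h after dosing, and urine was collected to 36 h; both were assayed by validated HPLC. Cmax/Tmax were read from the curves. CLT/F = dose/AUC, CLR = 24-h urinary amount/AUC0-24, Vz/F = dose/(λz·AUC), t1/2 = ln2/λz.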

[2] = Tmax in healthy human at 600 mg, po administered twice daily for 4 days; format: ADME, organism-based; settings: in vivo; summary of the method: as §1
[3] = AUC (0 to 24 hrs) in healthy human at 600 mg, po administered twice daily for 4 days; format: ADME, organism-based; parameters: dose 600 mg, time < 24 hr, route oral; settings: plasma; summary of the method: as §1
[4] = Apparent total oral clearance in healthy human at 600 mg, po administered twice daily for 4 days; format: ADME, organism-based; settings: in vivo; summary of the method: as §1
[5] = Renal clearance in healthy human at 600 mg, po administered twice daily for 4 days; format: ADME, organism-based, Kidney; settings: in vivo, read-out: CL_renal (converted); summary of the method: as §1
[6] = tested on: Homo sapiens; experiment: Volume of distribution at steady state in healthy human at 600 mg, po administered twice daily for 4 days; format: ADME, organism-based; settings: in vivo, 96 h; summary of the method: as §1
[7] = Apparent terminal half life in healthy human at 600 mg, po administered twice daily for 4 days; format: ADME, organism-based; settings: in vivo; summary of the method: as §1
[8] = Cmax in healthy human at 600 mg, po twice daily coadministered with 300 mg, po Lamivudine once daily for 4 days; format: ADME, organism-based; parameters: dose 600 mg, route oral; settings: in vivo; summary of the method: as §1
[9] = Tmax in healthy human at 600 mg, po twice daily coadministered with 300 mg, po Lamivudine once daily for 4 days; format: ADME, organism-based; settings: in vivo; summary of the method: as §1
[10] = AUC (0 to 24 hrs) in healthy human at 600 mg, po twice daily coadministered with 300 mg, po Lamivudine once daily for 4 days; format: ADME, organism-based; parameters: dose 600 mg, time < 24 hr, route oral; settings: plasma; summary of the method: as §1
[11] = tested on: Homo sapiens; experiment: Apparent total oral clearance in healthy human at 600 mg, po twice daily coadministered with 300 mg, po Lamivudine once daily for 4 days; format: ADME, organism-based; settings: in vivo, 96 h; summary of the method: as §1
[12] = tested on: Homo sapiens; experiment: Renal clearance in healthy human at 600 mg, po twice daily coadministered with 300 mg, po Lamivudine once daily for 4 days; format: ADME, organism-based, Kidney; settings: in vivo, 96 h; summary of the method: as §1
[13] = tested on: Homo sapiens; experiment: Volume of distribution at steady state in healthy human at 600 mg, po twice daily coadministered with 300 mg, po Lamivudine once daily for 4 days; format: ADME, organism-based; settings: in vivo, 96 h; summary of the method: as §1
[14] = Apparent terminal half life in healthy human at 600 mg, po twice daily coadministered with 300 mg, po Lamivudine once daily for 4 days; format: ADME, organism-based; settings: in vivo; summary of the method: as §1
[15] = tested on: Homo sapiens; experiment: Tmax in healthy human PBMC assessed as intracellular apricitabine triphosphate level at 600 mg, po administered twice daily for 4 days; format: ADME, organism-based; settings: in vivo, 96 h
Summary of the method: (§2)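 PBMC were isolated from triplicate day-4 blood samples taken 2, 4, 8, 12 and 24 h after the morning dose, then extracted in 70/30 methanol-Tris-HCl pH 7.4. Triphosphates were separated by anion-exchange SPE with KCl washes, eluted with 500 mM KCl, and dephosphorylated with alkaline phosphatase at 37°C. Quantitation used HPLC-MS/MS with a labelled triphosphate internal standard; LLOQ 0.0592 pmol/10^6 cells. Cmax/Tmax were read by inspection; t1/2 = ln2/λz.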

[16] = tested on: Homo sapiens; experiment: Cmax in healthy human PBMC assessed as intracellular apricitabine triphosphate level per 10^6 cells at 600 mg, po administered twice daily for 4 days; format: ADME, organism-based, Blood; parameters: dose 600 mg, route oral; settings: in vivo, 96 h; summary of the method: as §2
[17] = tested on: Homo sapiens; experiment: Cmin in healthy human PBMC assessed as intracellular apricitabine triphosphate level per 10^6 cells at 600 mg, po administered twice daily for 4 days; format: ADME, organism-based; settings: in vivo, 96 h
[18] = tested on: Homo sapiens; experiment: Ratio of Cmax to Cmin in healthy human PBMC assessed as intracellular apricitabine triphosphate level per 10^6 cells at 600 mg, po administered twice daily for 4 days; format: ADME, organism-based; settings: in vivo, 96 h
[19] = tested on: Homo sapiens; experiment: AUC (0 to 12 hrs) in healthy human PBMC assessed as intracellular apricitabine triphosphate level per 10^6 cells at 600 mg, po administered twice daily for 4 days; format: ADME, organism-based; parameters: dose 600 mg, time < 12 hr, route oral; settings: in vivo; summary of the method: as §2
[20] = tested on: Homo sapiens; experiment: Half life in healthy human PBMC assessed as intracellular apricitabine triphosphate level per 10^6 cells at 600 mg, po administered twice daily for 4 days; format: ADME, organism-based; settings: in vivo, 96 h; summary of the method: as §2
[21] = tested on: Homo sapiens; experiment: Tmax in healthy human PBMC assessed as intracellular apricitabine triphosphate level at 600 mg, po twice daily coadministered with 300 mg, po Lamivudine once daily for 4 days; format: ADME, organism-based; settings: in vivo, 96 h; summary of the method: as §2
[22] = tested on: Homo sapiens; experiment: Cmax in healthy human PBMC assessed as intracellular apricitabine triphosphate level per 10^6 cells at 600 mg, po twice daily coadministered with 300 mg, po Lamivudine once daily for 4 days; format: ADME, organism-based, Blood; parameters: dose 600 mg, route oral; settings: in vivo, 96 h; summary of the method: as §2
[23] = tested on: Homo sapiens; experiment: Cmin in healthy human PBMC assessed as intracellular apricitabine triphosphate level per 10^6 cells at 600 mg, po twice daily coadministered with 300 mg, po Lamivudine once daily for 4 days; format: ADME, organism-based; settings: in vivo, 96 h
[24] = tested on: Homo sapiens; experiment: Ratio of Cmax to Cmin in healthy human PBMC assessed as intracellular apricitabine triphosphate level per 10^6 cells at 600 mg, po twice daily coadministered with 300 mg, po Lamivudine once daily for 4 days; format: ADME, organism-based; settings: in vivo, 96 h
[25] = tested on: Homo sapiens; experiment: AUC (0 to 12 hrs) in healthy human PBMC assessed as intracellular apricitabine triphosphate level per 10^6 cells at 600 mg, po twice daily coadministered with 300 mg, po Lamivudine once daily for 4 days; format: ADME, organism-based; parameters: time < 12 hr, dose 600 mg, route oral; settings: in vivo; summary of the method: as §2
[26] = tested on: Homo sapiens; experiment: Half life in healthy human PBMC assessed as intracellular apricitabine triphosphate level per 10^6 cells at 600 mg, po twice daily coadministered with 300 mg, po Lamivudine once daily for 4 days; format: ADME, organism-based; settings: in vivo, 96 h; summary of the method: as §2
[27] = Cmax in healthy human at 300 mg, po administered once daily for 4 days; format: ADME, organism-based; parameters: dose 300 mg, route oral; settings: in vivo; summary of the method: as §1
[28] = Tmax in healthy human at 300 mg, po administered once daily for 4 days; format: ADME, organism-based; settings: in vivo; summary of the method: as §1
[29] = AUC (0 to 24 hrs) in healthy human at 300 mg, po administered once daily for 4 days; format: ADME, organism-based; parameters: dose 300 mg, time < 24 hr, route oral; settings: plasma; summary of the method: as §1
[30] = Cmax in healthy human at 300 mg, po once daily coadministered with 600 mg, po apricitabine twice daily for 4 days; format: ADME, organism-based; parameters: dose 300 mg, route oral; settings: in vivo; summary of the method: as §1
[31] = Tmax in healthy human at 300 mg, po once daily coadministered with 600 mg, po apricitabine twice daily for 4 days; format: ADME, organism-based; settings: in vivo; summary of the method: as §1
[32] = AUC (0 to 24 hrs) in healthy human at 300 mg, po once daily coadministered with 600 mg, po apricitabine twice daily for 4 days; format: ADME, organism-based; parameters: time < 24 hr, dose 300 mg, route oral; settings: plasma; summary of the method: as §1
[33] = tested on: Homo sapiens; experiment: Tmax in healthy human PBMC assessed as intracellular apricitabine triphosphate level at 300 mg, po administered once daily for 4 days; format: ADME, organism-based; settings: in vivo, 96 h, in the assay text read “lamivudine” for “apricitabine”; summary of the method: as §2
[34] = tested on: Homo sapiens; experiment: Tmax in healthy human PBMC assessed as intracellular apricitabine triphosphate level at 300 mg, po once daily coadministered with 600 mg, po apricitabine twice daily for 4 days; format: ADME, organism-based; settings: in vivo, 96 h; summary of the method: as §2
[35] = tested on: Homo sapiens; experiment: Cmax in healthy human PBMC assessed as intracellular apricitabine triphosphate level per 10^6 cells at 300 mg, po once daily coadministered with 600 mg, po apricitabine twice daily for 4 days; format: ADME, organism-based, Blood; parameters: dose 300 mg, route oral; settings: in vivo, 96 h; summary of the method: as §2
[36] = tested on: Homo sapiens; experiment: Cmin in healthy human PBMC assessed as intracellular apricitabine triphosphate level per 10^6 cells at 300 mg, po once daily coadministered with 600 mg, po apricitabine twice daily for 4 days; format: ADME, organism-based; settings: in vivo, 96 h
[37] = tested on: Homo sapiens; experiment: Cmax in healthy human PBMC assessed as intracellular lamivudine triphosphate level per 10^6 cells at 300 mg, po administered once daily for 4 days; settings: in vivo, 96 h
[38] = tested on: Homo sapiens; experiment: Cmin in healthy human PBMC assessed as intracellular lamivudine triphosphate level per 10^6 cells at 300 mg, po administered once daily for 4 days; settings: in vivo, 96 h
[39] = tested on: Homo sapiens; experiment: AUC (0 to 12 hrs) in healthy human PBMC assessed as intracellular lamivudine triphosphate level per 10^6 cells at 300 mg, po administered once daily for 4 days; settings: in vivo
[40] = tested on: Homo sapiens; experiment: AUC (0 to 12 hrs) in healthy human PBMC assessed as intracellular lamivudine triphosphate level per 10^6 cells at 300 mg, po once daily coadministered with 600 mg, po apricitabine twice daily for 4 days; settings: in vivo

Cmax [1]: 7430 ng/mL
Tmax [2]: 1.76 h
AUC at 24 h [3]: 70900 ng·h/mL
CL/F [4]: 283 mL/min
CL renal at 96 h [5]: 192 mL/min
Vdss [6]: 67.7 L
half-life [7]: 2.72 h
Cmax [8]: 7110 ng/mL
Tmax [9]: 1.55 h
AUC at 24 h [10]: 65600 ng·h/mL
CL/F [11]: 18.3 L/h
CL renal [12]: 12.2 L/h
Vdss [13]: 67.9 L
half-life [14]: 2.6 h
Tmax [15]: 3.52 h
Cmax [16]: 1.66 pmol/10^6cells
Cmin_PBMC [17]: 0.6 pmol/10^6cells
Ratio [18]: 3.28
AUC [19]: 13.3 pmol·h/10^6 cells
t1/2 [20]: 6.22 h
Tmax [21]: 3.14 h
Cmax [22]: 0.257 pmol/10^6cells
Cmin_PBMC [23]: 0.078 pmol/10^6cells
Ratio [24]: 3.54
AUC [25]: 1.98 pmol·h/10^6 cells
t1/2 [26]: 5.06 h
Compound: Nc1ccn([C@H]2CO[C@@H](CO)S2)c(=O)n1 [APRICITABINE]

Cmax [27]: 3980 ng/mL
Tmax [28]: 1 h
AUC at 24 h [29]: 15700 ng·h/mL
Cmax [30]: 3810 ng/mL
Tmax [31]: 1.02 h
AUC at 24 h [32]: 15500 ng·h/mL
Tmax [33]: 4.76 h
Tmax [34]: 3.9 h
Cmax [35]: 9.91 pmol/10^6cells
Cmin_PBMC [36]: 4.52 pmol/10^6cells
Cmax [37]: 9.83 pmol/10^6cells
Cmin_PBMC [38]: 4.35 pmol/10^6cells
AUC [39]: 154 pmol·h/10^6 cells
AUC [40]: 161 pmol·h/10^6 cells
Compound: Nc1ccn([C@@H]2CS[C@H](CO)O2)c(=O)n1 [LAMIVUDINE]
